Data reported in ChEMBL document CHEMBL5674889, “Enhanced JunD/RSK3 signalling due to loss of BRD4/FOXD3/miR-548d-3p axis determines BET inhibition resistance” (2020).
Active and inactive are the calls of the source.

What was measured:
[1] = tested on: BT-549; assay: Antiproliferative activity in human BT-549 cells assessed as cell viability at 1 uM by CCK-8 assay; format: functional, cell-based
[2] = tested on: MDA-MB-231; assay: Effect on human MDA-MB-231 cells assessed as JunD protein expression by Western blot analysis; format: functional, cell-based
[3] = tested on: BT-549; assay: Effect on human BT-549 cells assessed as JunD protein expression by Western blot analysis; format: functional, cell-based
[4] = tested on: BT-549; assay: Effect on human BT-549 cells assessed as RPS6KA2 protein expression by Western blot analysis; format: functional, cell-based
[5] = tested on: MDA-MB-231; assay: Effect on human MDA-MB-231 cells assessed as RPS6KA2 protein expression by Western blot analysis; format: functional, cell-based
[6] = tested on: MDA-MB-231; assay: Antiproliferative activity in human MDA-MB-231 cells assessed as reduced cell growth co-treated with XMD8-92 at 1 uM by CCK-8 assay; format: functional, cell-based
In short: (§1)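 MDA-MB-231 (DMEM + 10% FBS) or BT549 (RPMI-1640 + 10% FBS) seeded at 3000 cells/well and left to adhere overnight. Treated 48 h with the kinase inhibitors alone, combined, or together with JQ1. Growth measured by CCK-8 and normalized to the DMSO-treated control after background subtraction. Triplicates, mean ± SD, one-way ANOVA against JQ1 alone.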

[7] = tested on: BT-549; assay: Antiproliferative activity in human BT-549 cells assessed as reduced cell growth co-treated with XMD8-92 at 1 uM by CCK-8 assay; format: functional, cell-based; in short: as §1
[8] = tested on: MDA-MB-231; assay: Effect on human MDA-MB-231 cells assessed as RSK3 protein expression in the presence of XMD8-92 at 1 uM by Western blot analysis; format: functional, cell-based
[9] = tested on: MDA-MB-231; assay: Effect on human MDA-MB-231 cells assessed as EGFR protein expression at 1 uM by Western blot analysis; format: functional, cell-based
[10] = tested on: MDA-MB-231; assay: Antiproliferative activity in human MDA-MB-231 cells assessed as reduction in cell growth at 1 uM by CCK-8 assay; format: functional, cell-based
[11] = tested on: BT-549; assay: Antiproliferative activity in human BT-549 cells assessed as reduction in cell growth at 1 uM by CCK-8 assay; format: functional, cell-based
[12] = tested on: MDA-MB-231; assay: Effect on human MDA-MB-231 cells assessed as suppression of tumor sphere formation at 1 uM by Tumor sphere assay; format: functional, cell-based
[13] = tested on: BT-549; assay: Effect on human BT-549 cells assessed as suppression of tumor sphere formation at 1 uM by Tumor sphere assay; format: functional, cell-based
[14] = tested on: MDA-MB-231; assay: Antiproliferative activity in human BRD4-knockdown MDA-MB-231 cells assessed as cell growth at 1 uM by CCK-8 assay; format: functional, cell-based
In short: (§2)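 Vector control or BRD4-knockdown cells, 3000/well, adhered overnight, then DMSO or osimertinib for 48 h; growth by CCK-8, normalized to DMSO-treated control. Triplicates, mean ± SD; one-way ANOVA, vehicle vs osimertinib in knockdown clones.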

[15] = tested on: BT-549; assay: Antiproliferative activity in human BRD4-knockdown BT-549 cells assessed as cell growth at 1 uM by CCK-8 assay; format: functional, cell-based; in short: as §2
[16] = tested on: MDA-MB-231; assay: Antiproliferative activity in human MDA-MB-231 cells assessed as reduction in size of tumor sphere at 1 uM by Tumor sphere assay; format: functional, cell-based
[17] = tested on: BT-549; assay: Antiproliferative activity in human BT-549 cells assessed as reduction in size of tumor sphere at 1 uM by Tumor sphere assay; format: functional, cell-based
[18] = tested on: BT-549; assay: Inhibition of cell migration in human BT-549 cells at 1 uM by transwell invasion assay; format: functional, cell-based
[19] = tested on: MDA-MB-231; assay: Inhibition of cell migration in human MDA-MB-231 cells at 1 uM by transwell invasion assay; format: functional, cell-based
In short: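 Invasion assay: 1 × 10^5 cells seeded in Matrigel-coated upper Boyden chamber; lower chamber held serum-free medium with 100 nM LPA. After 24 or 48 h, invaded cells stained with crystal violet and counted.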

[20] = tested on: MDA-MB-231; assay: Induction of apoptosis in human MDA-MB-231 cells in the presence of osimertinib at 1 uM by flow cytometry analysis; format: functional, cell-based
In short: (§3)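 Cells given JQ1 and/or osimertinib, then stained with Annexin V-FITC plus propidium iodide (10 min, room temperature, dark; 1 × 10^6 cells/ml in binding buffer after two PBS washes) and analysed by flow cytometry; one-way ANOVA.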

[21] = tested on: BT-549; assay: Induction of apoptosis in human BT-549 cells in the presence of osimertinib at 1 uM by flow cytometry analysis; format: functional, cell-based; in short: as §3
[22] = tested on: MDA-MB-231; assay: Induction of apoptosis in human MDA-MB-231 cells assessed as caspase-3 cleavage in the presence of osimertinib at 1 uM by Western blotting analysis; format: functional, cell-based
[23] = tested on: MDA-MB-231; assay: Antitumor activity against human MDA-MB-231 cells xenografted in BALB/c nude mouse model assessed as reduction of tumor size in the presence of osimertinib at 35 mg/kg/day, sc administered every 2 days for 30 days; format: functional, organism-based; conditions: time 30.0 day
In short: (§4)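 MDA-MB-231 xenografts used 1 × 10^6 cells injected subcutaneously into female BALB/c nude mice (4–6 weeks). Animals were split into four groups (n = 7) at ~100 mm3: vehicle, osimertinib 10 mg/kg, 35 mg/kg agent, or the combination, each given every 2 days. Volume was measured by calliper as length × width²/2; tumours were weighed at end.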

[24] = tested on: MDA-MB-231; assay: Antitumor activity against human MDA-MB-231 cells xenografted in BALB/c nude mouse model assessed as reduction of tumor weight in the presence of osimertinib at 35 mg/kg/day, sc administered every 2 days for 30 days; format: functional, organism-based; conditions: time 30.0 day; in short: as §4
[25] = tested on: MDA-MB-231; assay: Antiproliferative activity in human MDA-MB-231 cells assessed as inhibited cell growth at 1 uM by CCK-8 assay; format: functional, cell-based
[26] = tested on: BT-474; assay: Antiproliferative activity in human BT-474 cells assessed as cell growth at 1 uM by CCK-8 assay; format: functional, cell-based
In short: (§5)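 Cells grown in 10% FBS medium (DMEM for BT-474 and MDA-MB-231) and seeded at 3000 cells/well, adhering overnight. Exposed to 1 μM for 48 h, with DMSO as control. Growth read by CCK-8 as background-subtracted signal normalized to the DMSO control. Mean ± SD of triplicates.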

[27] = tested on: MDA-MB-231; assay: Antiproliferative activity in human MDA-MB-231 cells assessed as cell growth at 1 uM by CCK-8 assay; format: functional, cell-based; in short: as §5
[28] = tested on: BT-549; assay: Antiproliferative activity in human BT-549 cells assessed as reduced cell growth co-treated with GDC-0994 at 1 uM by CCK-8 assay; format: functional, cell-based; in short: as §1
[29] = tested on: MDA-MB-231; assay: Antiproliferative activity in human MDA-MB-231 cells assessed as reduced cell growth co-treated with GDC-0994 at 1 uM by CCK-8 assay; format: functional, cell-based; in short: as §1
[30] = tested on: MDA-MB-231; assay: Effect on human MDA-MB-231 cells assessed as decrease in RSK3 protein expression in the presence of GDC-0994 at 1 uM by Western blot analysis; format: functional, cell-based

CCNC(=O)C[C@@H]1N=C(c2ccc(Cl)cc2)c2cc(OC)ccc2-n2c(C)nnc21
active: Activity [1] | Activity [2] | Activity [3] | Activity [4] | Activity [5]

Cn1nccc1Nc1nccc(-c2ccn([C@H](CO)c3ccc(Cl)c(F)c3)c(=O)c2)n1
active: Activity [6] | Activity [7] | Activity [8] | Activity [9]

C[S+]([O-])c1ccc(-c2nc(-c3ccc(F)cc3)c(-c3ccncc3)[nH]2)cc1 (stereo not drawn)
active: Activity [10] | Activity [11]

C=CC(=O)Nc1cc(Nc2nccc(-c3cn(C)c4ccccc34)n2)c(OC)cc1N(C)CCN(C)C
active: Activity [12] | Activity [13] | Activity [14] | Activity [15] | Activity [1] | Activity [16] | Activity [17] | inhibition [18] | inhibition [19] | Activity [20] | Activity [21] | Activity [22] | Activity [23] | Activity [24] | Activity [25]

Oc1c(F)cc(-c2cnccc2-c2ccc(N3CCOCC3)cc2)cc1F
active: Activity [26] | Activity [27]

CN1CCN(c2ccc(-c3ccncc3-c3cc(F)c(O)c(F)c3)cc2)CC1
active: Activity [26] | Activity [27]

COc1cc2c(cc1-c1c(C)noc1C)ncc1[nH]c(=O)n([C@H](C)c3ccccn3)c12
active: Activity [1] | Activity [2] | Activity [3] | Activity [4] | Activity [5]

CCOc1cc(N2CCC(O)CC2)ccc1Nc1ncc2c(n1)N(C)c1ccccc1C(=O)N2C
active: Activity [28] | Activity [29] | Activity [30]
